In ChEMBL document CHEMBL1125793 (J Med Chem, 1991):

Columns and labels:
[1] = target: T1, Angiotensin II receptor (Rattus norvegicus) (UniProt P29089+P25095+P35351); assay: Inhibitory activity against angiotensin II receptor at a concentration of 10 uM in rat
Procedure, shortened: (§1)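 Displacement of 125I-Ang II ([…]) from rat adrenal membrane fraction, with test agent at a single 10 μM. Buffer was Tris-HCl, NaCl, 5 mM DTT and BSA; incubation 30 min at 22–25 °C in duplicate.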

[2] = target: T1, Angiotensin II receptor (Rattus norvegicus); assay: Inhibitory activity against Angiotensin II receptor, from rat adrenal gland at a concentration of 10 uM; format: tissue-based; procedure, shortened: as §1

T1 sequence (P25095 whole entry, looked up): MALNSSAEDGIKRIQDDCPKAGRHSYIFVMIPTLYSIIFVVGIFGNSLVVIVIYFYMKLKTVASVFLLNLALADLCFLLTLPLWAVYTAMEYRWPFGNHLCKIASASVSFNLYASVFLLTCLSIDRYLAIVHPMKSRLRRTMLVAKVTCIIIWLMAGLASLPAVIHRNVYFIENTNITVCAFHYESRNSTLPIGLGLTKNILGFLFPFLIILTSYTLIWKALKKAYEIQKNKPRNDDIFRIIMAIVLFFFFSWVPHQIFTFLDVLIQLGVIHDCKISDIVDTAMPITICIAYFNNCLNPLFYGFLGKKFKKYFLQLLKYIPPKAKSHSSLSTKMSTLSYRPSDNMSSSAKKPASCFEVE
T1 sequence (P29089 whole entry, looked up): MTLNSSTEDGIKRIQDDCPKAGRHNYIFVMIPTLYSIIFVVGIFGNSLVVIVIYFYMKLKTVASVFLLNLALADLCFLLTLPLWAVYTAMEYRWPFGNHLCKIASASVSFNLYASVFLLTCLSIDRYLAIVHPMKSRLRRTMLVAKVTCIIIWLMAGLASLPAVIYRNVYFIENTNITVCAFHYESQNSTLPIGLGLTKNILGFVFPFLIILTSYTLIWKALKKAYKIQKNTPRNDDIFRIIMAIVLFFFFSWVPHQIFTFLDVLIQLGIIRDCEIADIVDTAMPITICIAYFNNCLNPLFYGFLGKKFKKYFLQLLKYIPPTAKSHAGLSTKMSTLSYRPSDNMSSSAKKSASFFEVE
T1 sequence (P35351 whole entry, looked up): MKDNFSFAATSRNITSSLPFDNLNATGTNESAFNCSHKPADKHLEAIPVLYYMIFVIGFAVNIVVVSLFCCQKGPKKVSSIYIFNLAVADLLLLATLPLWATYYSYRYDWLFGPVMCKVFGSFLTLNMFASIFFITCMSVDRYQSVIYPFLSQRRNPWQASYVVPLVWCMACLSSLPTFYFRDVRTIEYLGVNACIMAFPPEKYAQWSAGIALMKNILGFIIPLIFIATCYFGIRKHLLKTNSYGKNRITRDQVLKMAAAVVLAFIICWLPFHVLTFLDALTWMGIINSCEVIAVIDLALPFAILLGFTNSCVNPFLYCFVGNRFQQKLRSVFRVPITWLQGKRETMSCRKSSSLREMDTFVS

Row | SMILES | inhibition [1] | inhibition [2]
1 | CC(=O)N1Cc2ncn(Cc3ccccc3)c2CC1C(=O)O (stereo not given) | – | 4%
2 | NC(=O)C1Cc2c(ncn2Cc2ccccc2)CN1C(=O)Nc1ccccc1 (stereo not given) | – | 14%

The remaining lines, values ahead:

Row | inhibition [1] | inhibition [2] | SMILES
3 | 27% | – | COc1ccc(Cn2cnc3c2C[C@@H](C(=O)O)N(C(=O)C2c4ccccc4-c4ccccc42)C3)cc1C
4 | – | 12% | O=C(O)C1Cc2c(ncn2Cc2ccccc2)CN1C(=O)c1ccccc1 (stereo not given)
5 | – | 24% | O=C(O)C1Cc2ncn(Cc3ccccc3)c2CN1C(=O)Nc1ccccc1 (stereo not given)
